Columns and labels:
Staphylococcus aureus = assay: Antibacterial activity against Staphylococcus aureus subsp. aureus MTCC 1430 after 24 hrs by NCCLS M7-A6 serial dilution method; type: functional
Method in brief: (§1)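 Two-fold tube dilution in culture medium; compounds dissolved in DMSO and diluted to final concentrations starting from 10 μg/ml until MIC reached. Incubated 24 h at 30 °C. MIC taken as the lowest concentration completely inhibiting growth, reported as pMIC (negative log of molar MIC). Medium plus DMSO was the negative control, ciprofloxacin the positive control. Run in triplicate.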

Escherichia coli = assay: Antibacterial activity against Escherichia coli MTCC 739 after 24 hrs by NCCLS M7-A6 serial dilution method; type: functional; method in brief: as §1
Bacillus subtilis = assay: Antibacterial activity against Bacillus subtilis MTCC 2423 after 24 hrs by NCCLS M7-A6 serial dilution method; design: unit not given here

| SMILES | -logMIC (Staphylococcus aureus) | -logMIC (Escherichia coli) | -logMIC (Bacillus subtilis) |
| --- | --- | --- | --- |
| CCn1cc(C(=O)O)c(=O)c2cc(F)c(N3CCN(c4nnc(-c5ccccc5)o4)CC3)cc21 | 2.58 | 2.65 | 2.58 |
| O=C(O)c1cn(C2CC2)c2cc(N3CCN(c4nnc(-c5cccc([N+](=O)[O-])c5)o4)CC3)c(F)cc2c1=O | 2.24 | 2.17 | 2.28 |
| COc1c(N2CCN(c3nnc(-c4ccc([N+](=O)[O-])cc4)o3)C(C)C2)c(F)cc2c(=O)c(C(=O)O)cn(C3CC3)c12 (stereo unspecified) | 3.61 | 3.24 | 3.11 |
| CCn1cc(C(=O)O)c(=O)c2cc(F)c(N3CCN(c4nnc(-c5ccc([N+](=O)[O-])c([N+](=O)[O-])c5)o4)CC3)cc21 | 3.24 | 3.63 | 3.87 |
| COc1ccc(-c2nnc(N3CCN(c4cc5c(cc4F)c(=O)c(C(=O)O)cn5C4CC4)CC3)o2)cc1 | 3.12 | 3.2 | 3.09 |
| COc1ccc(-c2nnc(N3CCN(c4c(F)cc5c(=O)c(C(=O)O)cn(C6CC6)c5c4OC)CC3C)o2)cc1OC (stereo unspecified) | 3.36 | 3.27 | 3.27 |
| CCn1cc(C(=O)O)c(=O)c2cc(F)c(N3CCN(c4nnc(-c5ccccc5Cl)o4)CC3)cc21 | 3.21 | 3.6 | 3.21 |
| O=C(O)c1cn(C2CC2)c2cc(N3CCN(c4nnc(-c5ccccc5)o4)CC3)c(F)cc2c1=O | 3.26 | 3.22 | 3.87 |
| COc1c(N2CCN(c3nnc(-c4cccc([N+](=O)[O-])c4)o3)C(C)C2)c(F)cc2c(=O)c(C(=O)O)cn(C3CC3)c12 (stereo unspecified) | 3.25 | 3.55 | 3.55 |
| CCn1cc(C(=O)O)c(=O)c2cc(F)c(N3CCN(c4nnc(-c5ccc([N+](=O)[O-])cc5)o4)CC3)cc21 | 3.63 | 3.24 | 3.63 |
| O=C(O)c1cn(C2CC2)c2cc(N3CCN(c4nnc(-c5ccc([N+](=O)[O-])c([N+](=O)[O-])c5)o4)CC3)c(F)cc2c1=O | 2.95 | 3.65 | 3.25 |
| COc1ccc(-c2nnc(N3CCN(c4c(F)cc5c(=O)c(C(=O)O)cn(C6CC6)c5c4OC)CC3C)o2)cc1 (stereo unspecified) | 3.17 | 3.07 | 3.09 |
| CCn1cc(C(=O)O)c(=O)c2cc(F)c(N3CCN(c4nnc(-c5ccc(OC)c(OC)c5)o4)CC3)cc21 | 2.43 | 2.68 | 2.43 |
| O=C(O)c1cn(C2CC2)c2cc(N3CCN(c4nnc(-c5ccccc5Cl)o4)CC3)c(F)cc2c1=O | 2.43 | 2.43 | 2.38 |
| COc1c(N2CCN(c3nnc(-c4ccccc4)o3)C(C)C2)c(F)cc2c(=O)c(C(=O)O)cn(C3CC3)c12 (stereo unspecified) | 3.62 | 2.94 | 3.54 |
| CCn1cc(C(=O)O)c(=O)c2cc(F)c(N3CCN(c4nnc(-c5cccc([N+](=O)[O-])c5)o4)CC3)cc21 | 2.84 | 2.69 | 2.84 |
| O=C(O)c1cn(C2CC2)c2cc(N3CCN(c4nnc(-c5ccc([N+](=O)[O-])cc5)o4)CC3)c(F)cc2c1=O | 2.63 | 2.32 | 2.32 |
| COc1c(N2CCN(c3nnc(-c4ccc([N+](=O)[O-])c([N+](=O)[O-])c4)o3)C(C)C2)c(F)cc2c(=O)c(C(=O)O)cn(C3CC3)c12 (stereo unspecified) | 2.64 | 3.66 | 2.96 |
| CCn1cc(C(=O)O)c(=O)c2cc(F)c(N3CCN(c4nnc(-c5ccc(OC)cc5)o4)CC3)cc21 | 3.2 | 3.5 | 3.2 |
| COc1ccc(-c2nnc(N3CCN(c4cc5c(cc4F)c(=O)c(C(=O)O)cn5C4CC4)CC3)o2)cc1OC | 2.91 | 2.67 | 2.67 |
| COc1c(N2CCN(c3nnc(-c4ccccc4Cl)o3)C(C)C2)c(F)cc2c(=O)c(C(=O)O)cn(C3CC3)c12 (stereo unspecified) | 3.24 | 3.17 | 3.24 |
| O=C(O)c1cn(C2CC2)c2cc(N3CCNCC3)c(F)cc2c1=O [CIPROFLOXACIN] | 3.16 | 3.52 | 3.16 |

— ChEMBL document CHEMBL1817581, “Synthesis, antibacterial evaluation and QSAR studies of 7-[4-(5-aryl-1,3,4-oxadiazole-2-yl)piperazinyl] quinolone derivatives” (2011)
